The subject of experiment [1] is L1210. In words: Antitumor activity against intraperitoneally implanted lymphoid leukemia (LE1210) tumor system at dose 50 mg/kg. The class given is functional, Mus musculus. Particulars: route intraperitoneal. In short, it runs like this:
(§1)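 Murine-screen tumor implanted intraperitoneally and treated at the listed mg/kg doses under standard NCI protocols. Activity is read out as T/C, the treated-to-control ratio.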

The subject of experiment [2] is P388. In words: Antitumor activity against intraperitoneally implanted lymphocytic leukemia (P388) system at dose 50 mg/kg. The class given is functional, Mus musculus. Particulars: route intraperitoneal. In outline: as §1
Experiment [3] has as its system P388. Nature of the experiment: Antitumor activity against intraperitoneally implanted lymphocytic leukemia (P388) system at dose 12.5 mg/kg. The class given is functional, Mus musculus. Particulars: route intraperitoneal. In outline: as §1
The test system of experiment [4] is B16. Nature of the experiment: Antitumor activity against B16 melanoma tumor system at dose 50 mg/kg. The class given is functional, Mus musculus. In short, it runs like this:
(§2)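 B16 melanocarcinoma assay run at the listed mg/kg doses under standard NCI protocols. Activity is read out as T/C, the treated-to-control ratio.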

The test system of experiment [5] is B16. In words: Antitumor activity against B16 melanoma tumor system at dose 25 mg/kg. The class given is functional, Mus musculus. In outline:
as §2

Experiment [6] can be described thus: Antitumor activity against intracerebrally implanted ependymoblastoma (EM) tumor system at dose 25 mg/kg. The class given is functional. In short, it runs like this: (§3)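 Tumor implanted […] and treated at the listed mg/kg doses under standard NCI protocols. Activity is read out as T/C, the treated-to-control ratio.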
Experiment [7] concerns B16. Nature of the experiment: Antitumor activity against B16 melanoma tumor system at dose 12.5 mg/kg. The class given is functional, Mus musculus. In outline:
as §2

Experiment [8] has as its system B16. Nature of the experiment: Antitumor activity against intracerebrally implanted B16 melanoma tumor system at dose 8 mg/kg. The class given is functional, Mus musculus. In outline: as §3
Experiment [9] has as its system P388. In words: Antitumor activity against intraperitoneally implanted lymphocytic leukemia (P388) system at dose 25 mg/kg. The class given is functional, Mus musculus. Particulars: route intraperitoneal. In short, it runs like this: as §1
Experiment [10] has as its system L1210. In words: Antitumor activity against intraperitoneally implanted lymphoid leukemia (LE1210) tumor system at dose 25 mg/kg. The class given is functional, Mus musculus. Particulars: route intraperitoneal. In outline: as §1
Experiment [11] relates to P388. Nature of the experiment: Antitumor activity against intraperitoneally implanted lymphocytic leukemia (P388) system at dose 6.25 mg/kg. The class given is functional, Mus musculus. Particulars: route intraperitoneal. In short, it runs like this:
as §1

The subject of experiment [12] is L1210. In words: Antitumor activity against intraperitoneally implanted lymphoid leukemia (LE1210) tumor system at dose 100 mg/kg. The conditions noted are these: route intraperitoneal. The class given is functional, Mus musculus. In outline:
as §1

The subject of experiment [13] is B16. Nature of the experiment: Antitumor activity against intracerebrally implanted B16 melanoma tumor system at dose 16 mg/kg. The class given is functional, Mus musculus. In outline:
as §3

Experiment [14] can be described thus: Antitumor activity against intracerebrally implanted ependymoblastoma (EM) tumor system at dose 50 mg/kg. The class given is functional. In outline:
as §3

Experiment [15] is described as follows: Antitumor activity against intracerebrally implanted ependymoblastoma (EM) tumor system at dose 12.5 mg/kg. The class given is functional. In outline: as §3
The subject of experiment [16] is P388. In words: Antitumor activity against intraperitoneally implanted P388 lymphocytic leukemia (P388) system at dose 18.75 mg/kg. The class given is functional, Mus musculus. Particulars: route intraperitoneal. In short, it runs like this:
(§4)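 P388 lymphocytic leukemia inoculated intraperitoneally and run under standard NCI screening protocols. Each compound was tested at several graded doses in mg/kg. Activity was read out as T/C for each dose, with confirmatory activity judged by the NCI criteria.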

For experiment [17], the system named is P388. Nature of the experiment: Antitumor activity against intraperitoneally implanted P388 lymphocytic leukemia (P388) system at dose 37.5 mg/kg. The class given is functional, Mus musculus. The conditions noted are these: route intraperitoneal. In short, it runs like this:
as §4

Experiment [18] relates to P388. In words: Antitumor activity against intraperitoneally implanted P388 lymphocytic leukemia (P388) system at dose 105 mg/kg. Particulars: route intraperitoneal. The class given is functional, Mus musculus. In short, it runs like this: as §4
Experiment [19] concerns P388. Nature of the experiment: Antitumor activity against intraperitoneally implanted P388 lymphocytic leukemia (P388) system at dose 75 mg/kg. The class given is functional, Mus musculus. The conditions noted are these: route intraperitoneal. In short, it runs like this: as §4
The subject of experiment [20] is P388. In words: Antitumor activity against intraperitoneally implanted P388 lymphocytic leukemia (P388) system at dose 9.38 mg/kg. The class given is functional, Mus musculus. Particulars: route intraperitoneal. In short, it runs like this: as §4
Experiment [21] concerns P388. Nature of the experiment: Antitumor activity against intraperitoneally implanted P388 lymphocytic leukemia (P388) system at dose 300 mg/kg. The class given is functional, Mus musculus. The conditions noted are these: route intraperitoneal. In outline:
as §4

For experiment [22], the system named is P388. Nature of the experiment: Antitumor activity against intraperitoneally implanted P388 lymphocytic leukemia (P388) system at dose 50 mg/kg. The class given is functional, Mus musculus. Particulars: route intraperitoneal. In outline:
as §4

The test system of experiment [23] is P388. In words: Antitumor activity against intraperitoneally implanted P388 lymphocytic leukemia (P388) system at dose 100 mg/kg. The class given is functional, Mus musculus. The conditions noted are these: route intraperitoneal. In outline: as §4
In experiment [24] the test system is P388. Nature of the experiment: Antitumor activity against intraperitoneally implanted P388 lymphocytic leukemia (P388) system at dose 25 mg/kg. The class given is functional, Mus musculus. The conditions noted are these: route intraperitoneal. In short, it runs like this:
as §4

Experiment [25] has as its system P388. In words: Antitumor activity against intraperitoneally implanted P388 lymphocytic leukemia (P388) system at dose 12.5 mg/kg. The class given is functional, Mus musculus. The conditions noted are these: route intraperitoneal. In outline:
as §4

Drawing on ChEMBL document CHEMBL1121504, “Aporphines. 31. Synthesis and antitumor activity of aporphine nitrogen mustards” (1980), this text covers T/C for three compounds.

Each structure is given as a SMILES string.

On to `COc1ccc2c(c1OC(C)=O)-c1cc(O)cc3c1C(C2)N(C(=O)CN(CCCl)CCCl)CC3` (stereo not given), for which the T/C in [1] came out at 127; in experiment [2] it was 130; in experiment [3], 174; in experiment [4] it was 170; in experiment [5], 135; in experiment [6] it was 99. Further, the T/C in experiment [7] stood at 134; in experiment [8], 111; in experiment [9] it was 168; in [10] it was 136; in experiment [11] it was 143; in [12], 88. Besides, the T/C in experiment [13] was determined as 102; in [14], 86; in [15], 94.

With `COc1ccc2c(c1O)-c1cccc3c1C(C2)N(CCOC(=O)NCCCl)CC3` (stereo not given), the T/C in [16] was 99; in experiment [17], 97; in experiment [18], 99; in experiment [19] it was 99; in experiment [20] it was 101; in experiment [21], 105.

Regarding `COc1ccc2c(c1O)-c1cccc3c1C(C2)N(CCOCCCl)CC3` (stereo not given), the T/C in experiment [22] was 101; in experiment [23], 104; in [24], 107; in experiment [25] it was 99.
